In ChEMBL document CHEMBL1151954, “Photinides A-F, cytotoxic benzofuranone-derived gamma-lactones from the plant endophytic fungus Pestalotiopsis photiniae” (2009):
Activity calls are given as the source filed them. No cut-off for these calls is given here.

Columns and labels:
MDA-MB-231 = assay: Cytotoxicity against human MDA-MB-231 cells at 10 ug/ml after 4 hrs by MTT assay; format: functional
In short: (§1)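 MTT assay in 96-well plates, 10^4 cells per well, attached overnight. Cells were exposed to compound diluted in medium from 10 mg/mL DMSO stocks (vehicle control 0.2% DMSO) at 37 °C, 5% CO2, for 4 h, then changed to fresh DMEM. MTT (0.5 mg/mL) was added for 3 h at 37 °C in the dark. Formazan was dissolved in DMSO and read at 540 nm; results given as inhibitory rate.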

HeLa = assay: Cytotoxicity against human HeLa cells at 10 ug/ml after 4 hrs by MTT assay; format: functional, cell-based; in short: as §1

Compound	Activity (MDA-MB-231)	Activity (HeLa)
COc1cccc2c1C(=O)[C@]1(O2)O[C@@]1(CO)[C@@H]1OC(=O)C[C@H]1C	24.6%	inactive
COc1cccc2c1C(=O)[C@@]1(O2)O[C@]1(CO)[C@@H]1OC(=O)C[C@H]1C	Active	inactive
COc1cccc2c1C(=O)/C(=C(\CO)[C@@H]1OC(=O)C[C@H]1C)O2 [PHOTINIDE A]	24.4%	inactive
COc1cccc2c1C(=O)/C(=C(/CO)[C@@H]1OC(=O)C[C@H]1C)O2 [PHOTINIDE B]	24.2%	inactive
C[C@@H]1CC(=O)O[C@H]1/C(CO)=C1\Oc2cccc(O)c2C1=O [PHOTINIDE C]	23.1%	inactive
C[C@@H]1CC(=O)O[C@H]1/C(CO)=C1/Oc2cccc(O)c2C1=O [PHOTINIDE D]	24.4%	inactive
